Assay results from PubChem BioAssay AID588743 (Vanderbilt Specialized Chemistry Center, 2011).
Activity calls are given as the source filed them.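 Rule for the calls: active = a dose-dependent boost of the low-dose acetylcholine calcium response, with potency and top response fitted; inactive = the rest.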

These molecules were tested against Muscarinic acetylcholine receptor M4 (Homo sapiens) (UniProt P08173) (assay: M4 positive allosteric modulators, potency, SAR follow-up, CHO hM4/Gqi5 cells, calcium mobilization (AID 588743)). Conditions: PAM with EC20 ACh.
Sequence of Muscarinic acetylcholine receptor M4 (Homo sapiens) (P08173 whole entry, looked up): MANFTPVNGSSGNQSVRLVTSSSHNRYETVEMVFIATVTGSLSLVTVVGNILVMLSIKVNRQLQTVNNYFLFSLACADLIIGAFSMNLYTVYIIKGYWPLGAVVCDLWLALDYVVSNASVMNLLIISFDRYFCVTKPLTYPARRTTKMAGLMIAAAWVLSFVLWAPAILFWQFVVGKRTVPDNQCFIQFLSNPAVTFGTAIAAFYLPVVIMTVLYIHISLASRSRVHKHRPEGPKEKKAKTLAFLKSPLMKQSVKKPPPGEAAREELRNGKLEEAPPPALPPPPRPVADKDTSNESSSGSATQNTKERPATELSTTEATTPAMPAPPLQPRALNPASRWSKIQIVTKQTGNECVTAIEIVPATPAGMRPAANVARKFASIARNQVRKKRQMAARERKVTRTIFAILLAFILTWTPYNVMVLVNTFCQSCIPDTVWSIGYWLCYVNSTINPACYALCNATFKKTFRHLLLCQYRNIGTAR
Outline: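 System: CHO cells with human M4 plus Gqi5. Also added: acetylcholine at EC20, then at EC80 86 s later. Timing: 144 s compound preincubation, 37 °C. Signal: calcium mobilization fluorescence, cells loaded with 2.3 µM Fluo-4 AM. Read-out basis: EC50 by four-parameter logistic fit, signal as percent ACh maximum.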

EC50 [nM] | Compound
28.7 | Cc1nc2sc(C(=O)NC3CCOC3)c(N)c2c(C)c1Cl (configuration not stated)
183 | Cc1nc2sc(C(=O)NC(C)C)c(N)c2c(C)c1Cl
1410 | Cc1nc2sc(C(=O)NC(C)c3ccccn3)c(N)c2c(C)c1Cl (configuration not stated)
222 | Cc1nc2sc(C(=O)NCc3ccnnc3)c(N)c2c(C)c1Cl
173 | Cc1nc2sc(C(=O)NCc3ccncn3)c(N)c2c(C)c1Cl
1140 | Cc1nc2sc(C(=O)NCc3ccc(C(F)(F)F)cc3)c(N)c2c(C)c1Cl
120 | Cc1nc2sc(C(=O)NCc3cccc(F)c3F)c(N)c2c(C)c1Cl
220 | Cc1nc2sc(C(=O)NC3CCOCC3)c(N)c2c(C)c1Cl
425 | COCCCNC(=O)c1sc2nc(C)c(Cl)c(C)c2c1N
89.1 | COc1ccc(CNC(=O)c2sc3nc(C)c(Cl)c(C)c3c2N)cc1
372 | Cc1nc2sc(C(=O)NC(C)(C)C)c(N)c2c(C)c1Cl
174 | Cc1nc2sc(C(=O)NCc3nccs3)c(N)c2c(C)c1Cl
596 | Cc1nc2sc(C(=O)NCCC3CCCN3C)c(N)c2c(C)c1Cl (configuration not stated)
20.8 | Cc1nc2sc(C(=O)NC3CC3)c(N)c2c(C)c1Cl
906 | Cc1nc2sc(C(=O)NC3COC3)c(N)c2c(C)c1Cl
132 | Cc1ccc(CNC(=O)c2sc3nc(C)c(Cl)c(C)c3c2N)cc1

EC50 [nM] | Compound
170 | Cc1nc2sc(C(=O)NCc3ccc4c(c3)OCO4)c(N)c2c(C)c1Cl
601 | Cc1nc2sc(C(=O)NC(C)c3cccnc3)c(N)c2c(C)c1Cl (configuration not stated)
1090 | Cc1nc2sc(C(=O)NCC3CCCCC3)c(N)c2c(C)c1Cl
211 | Cc1nc2sc(C(=O)NCCc3ccncc3)c(N)c2c(C)c1Cl
133 | Cc1nc2sc(C(=O)NCc3ccccc3)c(N)c2c(C)c1Cl
600 | Cc1nc2sc(C(=O)NC(C)c3ccncc3)c(N)c2c(C)c1Cl (configuration not stated)
57 | Cc1cc(CNC(=O)c2sc3nc(C)c(Cl)c(C)c3c2N)ccn1
686 | Cc1nc2sc(C(=O)NCCc3ccccn3)c(N)c2c(C)c1Cl
293 | Cc1nc2sc(C(=O)NCc3ccccn3)c(N)c2c(C)c1Cl
1070 | Cc1nc2sc(C(=O)NCc3ncccn3)c(N)c2c(C)c1Cl
188 | Cc1nc2sc(C(=O)NC3CCCCC3)c(N)c2c(C)c1Cl
328 | Cc1nc2sc(C(=O)NCc3cccnc3)c(N)c2c(C)c1Cl
37.2 | Cc1nc2sc(C(=O)NCc3ccncc3)c(N)c2c(C)c1Cl
154 | Cc1nc2sc(C(=O)NCc3ccccc3Cl)c(N)c2c(C)c1Cl
250 | Cc1nc2sc(C(=O)NCc3cnccn3)c(N)c2c(C)c1Cl

Same assay, conditions: PAM with EC20 ACh, at 30 µM (top of the series)

percent ACh max response | Compound
inactive | CCOc1ccc(NC(=O)c2sc3nc(C)c(Cl)c(C)c3c2N)cc1
45.2 | COc1ccc(NC(=O)c2sc3nc(C)c(Cl)c(C)c3c2N)cc1
inactive | Cc1nc2sc(C(=O)Nc3ccccc3N(C)C)c(N)c2c(C)c1Cl
inactive | Cc1nc2sc(C(=O)NCCc3cccnc3)c(N)c2c(C)c1Cl

Same assay, conditions: PAM with EC20 ACh, at 36.9 µM (top of the series)

percent ACh max response | Compound
32.3 | Cc1nc2sc(C(=O)NCc3ccc(Cl)cc3)c(N)c2c(C)c1Cl
31.6 | Cc1nc2sc(C(=O)NCc3ccc(F)c(F)c3)c(N)c2c(C)c1Cl
